In brackets after ≈: the same amount, converted by molar mass. Where two headings read alike, the source gives them in different places.

The subject of assay [1] is cytoplasmic protein synthesis in wheat germ extracts. Particulars: wheat germ extract; at 30 μM; cited from earlier work.
The subject of assay [2] is E. coli tolC. In words: Broth microdilution MIC. It is filed as cell-based. Particulars: Escherichia coli. (Dilution methods test growth across graded concentrations, often in twofold steps.)
Assay [3] concerns P. aeruginosa (ATCC 47085). Briefly: Broth microdilution MIC. It is filed as cell-based. Particulars: Pseudomonas aeruginosa, ATCC47085.
Assay [4] deals with T1, human mitochondrial PheRS (hmPheRS) (Homo sapiens, UniProt O95363).
T1 sequence (O95363 1-451): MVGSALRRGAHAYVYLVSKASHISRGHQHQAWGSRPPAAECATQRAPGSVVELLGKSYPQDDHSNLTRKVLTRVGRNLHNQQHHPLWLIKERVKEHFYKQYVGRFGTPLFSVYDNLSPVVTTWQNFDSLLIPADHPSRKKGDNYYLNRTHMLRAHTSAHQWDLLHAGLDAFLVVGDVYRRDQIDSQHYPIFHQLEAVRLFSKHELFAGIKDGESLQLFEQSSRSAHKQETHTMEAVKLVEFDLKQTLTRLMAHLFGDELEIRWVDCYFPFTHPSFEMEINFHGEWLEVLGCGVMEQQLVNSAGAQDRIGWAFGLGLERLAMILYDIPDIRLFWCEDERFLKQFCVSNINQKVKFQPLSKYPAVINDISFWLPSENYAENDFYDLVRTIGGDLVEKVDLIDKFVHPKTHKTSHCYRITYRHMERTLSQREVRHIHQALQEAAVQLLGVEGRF
In words: Human mitochondrial PheRS aminoacylation assay. Format: biochemical. Particulars: 132 μM compound; 0.2 μM hmPheRS; average of three assays.

Assay [5] deals with cytoplasmic protein synthesis in wheat germ extracts. Briefly: Wheat germ extract poly-Phe cytoplasmic protein synthesis assay. Particulars: poly-U mRNA, compound to 132 μM. It is filed as biochemical. Put shortly: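 Cytoplasmic poly-Phe synthesis in wheat germ extract programmed with poly-U mRNA, yeast tRNAPhe and [3H]phenylalanine. Levels of mRNA, tRNA, label and Mg++ were optimized for poly-Phe synthesis. Cycloheximide served as reference protein-synthesis inhibitor.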

Assay [6] concerns S. aureus (ATCC 29213). Briefly: Broth microdilution MIC. It is filed as cell-based. Particulars: Staphylococcus aureus, ATCC29213.
Assay [7] has as its target S. pneumoniae PheRS (Streptococcus pneumoniae serotype 2, UniProt Q04LU1). In words: tRNA aminoacylation assay in SPA format, S. pneumoniae PheRS. It is filed as biochemical.
The subject of assay [8] is H. influenzae (ATCC 49766). In words: Broth microdilution MIC. Particulars: Haemophilus influenzae, ATCC49766. It is filed as cell-based.
Assay [9] concerns E. faecalis (ATCC 29212). In words: Broth microdilution MIC. It is filed as cell-based. Particulars: Enterococcus faecalis, ATCC29212.
The subject of assay [10] is P. aeruginosa PAO200 (efflux mutant). Briefly: Broth microdilution MIC. It is filed as cell-based. Particulars: Pseudomonas aeruginosa.
Assay [11] deals with M. catarrhalis (ATCC 25238). In words: Broth microdilution MIC. Particulars: Moraxella catarrhalis, ATCC25238. It is filed as cell-based.
The test system of assay [12] is P. aeruginosa (hypersensitive). In words: Broth microdilution MIC. Format: cell-based. Particulars: Pseudomonas aeruginosa, ATCC35151.
Assay [13] has as its target P. aeruginosa PheRS (Pseudomonas aeruginosa, UniProt Q9I0A3). Briefly: tRNA aminoacylation assay in SPA format, P. aeruginosa PheRS. It is filed as biochemical.
Assay [14] deals with S. pneumoniae (ATCC 49619). In words: Broth microdilution MIC. Format: cell-based. Particulars: Streptococcus pneumoniae, ATCC49619.
Assay [15] concerns E. coli (ATCC 25922). Briefly: Broth microdilution MIC. Format: cell-based. Particulars: Escherichia coli, ATCC25922.
The mark [16] stands for this setting: IC50s at five Phe concentrations 25 to 300 μM, ATP fixed at 2.5 mM.
Setting [17] is: IC50s at six ATP concentrations 25 to 1000 μM, Phe fixed at 100 μM.

Sequence of P. aeruginosa PheRS (Q9I0A4 whole entry): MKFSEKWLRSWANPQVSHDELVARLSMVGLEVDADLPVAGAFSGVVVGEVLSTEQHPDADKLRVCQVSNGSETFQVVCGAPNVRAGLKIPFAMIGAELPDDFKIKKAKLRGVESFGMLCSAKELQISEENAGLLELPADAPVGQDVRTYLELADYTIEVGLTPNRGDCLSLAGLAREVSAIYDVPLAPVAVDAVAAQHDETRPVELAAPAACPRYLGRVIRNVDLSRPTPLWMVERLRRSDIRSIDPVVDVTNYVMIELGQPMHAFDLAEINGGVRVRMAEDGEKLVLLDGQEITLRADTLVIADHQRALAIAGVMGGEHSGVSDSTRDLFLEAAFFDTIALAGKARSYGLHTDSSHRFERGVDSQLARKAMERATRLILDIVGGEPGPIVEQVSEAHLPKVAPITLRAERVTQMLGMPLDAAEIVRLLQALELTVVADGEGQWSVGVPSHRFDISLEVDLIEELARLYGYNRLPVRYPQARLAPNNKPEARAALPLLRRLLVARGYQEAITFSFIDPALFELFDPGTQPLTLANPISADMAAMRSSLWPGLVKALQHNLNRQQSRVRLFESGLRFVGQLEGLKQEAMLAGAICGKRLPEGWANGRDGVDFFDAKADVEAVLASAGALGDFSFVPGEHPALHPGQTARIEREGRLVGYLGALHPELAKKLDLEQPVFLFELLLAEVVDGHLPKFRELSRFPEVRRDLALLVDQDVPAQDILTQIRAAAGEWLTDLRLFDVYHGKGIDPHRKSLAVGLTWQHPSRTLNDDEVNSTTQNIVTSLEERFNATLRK
Sequence of P. aeruginosa PheRS (Q9I0A3 whole entry): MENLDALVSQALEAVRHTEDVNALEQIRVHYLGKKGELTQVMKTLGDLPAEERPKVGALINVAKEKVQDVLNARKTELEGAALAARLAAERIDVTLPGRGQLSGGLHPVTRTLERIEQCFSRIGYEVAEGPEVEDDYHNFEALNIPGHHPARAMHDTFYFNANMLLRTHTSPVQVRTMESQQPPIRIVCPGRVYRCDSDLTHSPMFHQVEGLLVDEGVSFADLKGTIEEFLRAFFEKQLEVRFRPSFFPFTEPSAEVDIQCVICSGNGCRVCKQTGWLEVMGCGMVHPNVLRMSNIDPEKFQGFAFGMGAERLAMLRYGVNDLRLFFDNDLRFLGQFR
Sequence of S. pneumoniae PheRS (Q04LU1 whole entry): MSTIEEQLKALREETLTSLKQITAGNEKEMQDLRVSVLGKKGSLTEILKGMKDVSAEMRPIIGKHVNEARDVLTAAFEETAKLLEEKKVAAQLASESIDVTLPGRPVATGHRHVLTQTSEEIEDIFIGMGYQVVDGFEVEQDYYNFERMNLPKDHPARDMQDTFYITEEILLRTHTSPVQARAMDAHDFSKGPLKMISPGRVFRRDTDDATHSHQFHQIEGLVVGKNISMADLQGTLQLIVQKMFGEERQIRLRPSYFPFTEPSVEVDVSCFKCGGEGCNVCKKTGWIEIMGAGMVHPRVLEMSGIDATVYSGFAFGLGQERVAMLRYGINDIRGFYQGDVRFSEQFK

Take `C[C@@H]1C[C@@H]([C@H](O)CC2CC(=O)NC(=O)C2)C(=O)[C@@H](C)C1` [cycloheximide]: in assay [1], the “inhibition of protein synthesis” value is listed as “inhibited”.
As to `Cc1cc2c(C(C)C)c(O)c(O)c(C=O)c2c(O)c1-c1c(C)cc2c(C(C)C)c(O)c(O)c(C=O)c2c1O` [BPP_03B04, gossypol], the MIC in assay [2] was determined as 128 µg/mL (≈ 247 µM); in [3], 16 µg/mL (≈ 30.9 µM); in assay [6], 16 µg/mL (≈ 30.9 µM); in assay [8], 16 µg/mL (≈ 30.9 µM); in [9], 32 µg/mL (≈ 61.7 µM); in [10] it was 16 µg/mL (≈ 30.9 µM). The MIC in assay [11] was 32 µg/mL (≈ 61.7 µM); in [12] it was 16 µg/mL (≈ 30.9 µM); in [14] it was 32 µg/mL (≈ 61.7 µM); in [15], 128 µg/mL (≈ 247 µM). For the same compound, the “decrease of hmPheRS activity” value in [4] was “approximately 80%”. Moreover, the “inhibition of protein synthesis” value in assay [5] is “no inhibition”. Moreover, the half-inhibitory concentration (IC50) was 4.9 µM in assay [7] and 2.3 µM in assay [13]. The Ki in assay [7] was determined as 0.98 µM; in [13] it was 0.83 µM. The “mode of action relative to Phe” value in assay [7] (setting [16]) and in assay [13] (setting [16]) was “competitive” throughout. Moreover, the “mode of action relative to ATP” value in assay [7] (setting [17]) and in assay [13] (setting [17]) was “uncompetitive” throughout.

The term IC50 denotes the concentration at which inhibition is half-maximal. What is called Ki is the equilibrium dissociation constant of an inhibitor or competing ligand from its target. Read a low Ki as a stronger hold on the target.
